Converted amounts (≈) assume the structure as drawn.
Assays:
malondialdehyde (MDA) = experiment: Assay of lipid peroxidation products in liver; type: in vivo, Wistar rats; conditions: 21 d oral, treated groups vs INH-treated group
Outline: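 Hepatic lipid peroxidation was measured as thiobarbituric-acid-reactive MDA (Ohkawa method). 1,1,3,3-tetraethoxypropane was the standard, and results were expressed as micromoles per gram of tissue. Livers came from male Wistar rats (6/group) given oral suspensions in 1% sodium CMC for 21 d, INH 150 mg/kg/day, test compounds equimolar. Mean ± SEM; one-way ANOVA/Dunnett versus the INH group.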

rat liver = experiment: Histopathological analysis of rat liver; type: in vivo, Wistar rats; conditions: H&E-stained liver sections, 21 d oral
Outline: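 Male Wistar rats (180-200 g), acclimatized 1 wk at 24 ± 1 °C, 45%-55% humidity, 12:12 h light/dark; 8 groups of 6. Oral dosing for 21 d as a suspension in 1% sodium CMC, with doses equimolar to the parent drug. On day 22, rats were fasted overnight, bled and sacrificed. Liver was washed in ice-cold saline, fixed in 10% formalin, sectioned, H&E-stained and photographed under light microscopy.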

[1] = system: superoxide dismutase (SOD); experiment: Liver superoxide dismutase activity, hepatoprotective study; type: in vivo, Wistar rats; conditions: 21 d oral; for Level of SOD re-established: dose equimolar to INH 150 mg/kg/day
[2] = In vivo release studies after oral administration of NI; set-up: species or system Wistar rats
Outline: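 Male Wistar rats were fasted 24 h and housed individually in metabolic cages. They received an oral suspension of test compound in 1.0 mL saline, 309 mg/kg (equimolar to INH). EDTA blood was collected at 0 min, every 15 min for 1 h, every 2 h to 10 h, and at 24 h. Samples were spun 5000 rpm at 0-5 °C, methanol-precipitated and analysed by HPLC. Urine and faeces were pooled over 24 h.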

[3] = system: alanine aminotransferase (ALT); experiment: Estimation of serum alanine aminotransferase; type: in vivo, Wistar rats; conditions: 21 d oral, mean ± SEM
Outline: (§1)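 Serum aminotransferases were measured colorimetrically with commercial kits (Reitman–Frankel method). Male Wistar rats (6/group) were dosed orally for 21 d in 1% sodium CMC, INH 150 mg/kg/day, test compounds equimolar. Blood was drawn retrobulbarly after an overnight fast on day 22. Mean ± SEM; one-way ANOVA with Dunnett's test versus the INH group.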

Wistar rats = experiment: Evaluation of hepatoprotective potential; type: in vivo; conditions: male Wistar rats, 21 d oral
Outline: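 Male Wistar rats (180-200 g), acclimatized 1 wk, randomized into 8 groups of 6. Oral suspensions in 1% sodium CMC for 21 d: INH 150 mg/kg/day, prodrugs and physical mixtures equimolar to INH, saline control. On day 22, rats were fasted overnight, bled retrobulbarly and sacrificed. Endpoints: serum ALT/AST, TG, cholesterol; liver SOD, GSHPx, MDA; blinded H&E histology.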

[4] = system: glutathione peroxidase (GSHPx); experiment: Liver glutathione peroxidase, hepatoprotective study; type: in vivo, Wistar rats; conditions: 21 d oral; for Level of GSHPx re-established: dose equimolar to INH 150 mg/kg/day
Aqueous solubility = type: physicochemical; conditions: aqueous (water)
[5] = In vitro release in rat stomach homogenates; type: in vitro ADME; conditions: till 3 h
Outline: (§2)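 Incubations in rat stomach homogenate ran up to 3 h; those in intestinal homogenate ran up to 6 h. Intact prodrug and released INH were quantified simultaneously by validated reverse-phase C18 HPLC using prodrug-specific mobile phases at 1 mL/min with UV detection. Percent hydrolysed and INH released came from calibration curves. Rate constants, half-lives and kinetic order were calculated; samples were run in triplicate.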

[6] = In vitro release kinetics in rat intestinal homogenates; type: in vitro ADME; conditions: for % Prodrug hydrolysed / K ± SD (hydrolysis rate constant): rat intestinal homogenates; for % Prodrug hydrolysed: over 6 h; for K ± SD (hydrolysis rate constant): first-order kinetics, average of three readings; for half-life: rat, intestinal homogenates
Outline: as §2

[7] = system: aspartate aminotransferase (AST); experiment: Estimation of serum aspartate aminotransferase; type: in vivo, Wistar rats; conditions: 21 d oral, mean ± SEM
Outline: as §1

[8] = In vitro stability in phosphate buffer; type: physicochemical; conditions: 0.05 mol/L phosphate buffer, 37 °C, till 6 h, HPLC
Outline: (§3)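 5 mL aliquots were replaced with fresh buffer at 0, 15, 30, 45, 60 min, then every 30 min to 3 h (HCl) or 6 h (phosphate). Analysed by reverse-phase C18 HPLC against 10-100 μg/mL calibration curves; triplicate.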

[9] = In vitro stability in HCl buffer; type: physicochemical; conditions: 0.05 mol/L HCl, 37 °C, till 3 h, HPLC
Outline: as §3

SMILES | Effect on MDA level (in words) (malondialdehyde (MDA)) | Liver histopathology findings (rat liver) | Level of SOD re-established [1] | ALT level [3] | Hepatoprotective potential assessment (overall) (Wistar rats) | Level of GSHPx re-established [4] | solubility (Aqueous solubility) | Release of INH in stomach homogenates [5] | % Prodrug hydrolysed [6] | K ± SD (hydrolysis rate constant) [6] | half-life [6] | AST level [7] | Stability in phosphate buffer, pH 7.4 [8] | Stability in HCl buffer, pH 1.2 [9] | also measured
CC(=O)NC(CS)C(=O)NNC(=O)c1ccncc1 (stereo not shown) [NI, N-{1-mercaptomethyl-2-oxo-2-[N’-(pyridine-4-carbonyl)-hydrazino]-ethyl}-acetamide] | better compared to that achieved with MI | reversal of such pathology, with no evidence of necrosis, inflammation or fibrosis | 93.39% | 48 ± 4.50 U/L | noteworthy effects | 100% | 104 mg/mL (≈ 368 mM) | Negligible | 94.93% | 0.0034 min⁻¹ | 3.89 h | 46 ± 7.30 U/L | Stable | Stable | INH in urine and faeces samples ([2]; 24 h pooled samples): without any presence; Intact NI in urine and faeces samples ([2]; 24 h pooled samples): not observed; Time at which intact NI completely disappeared from blood ([2]; Wistar rats, blood): 7.5 to 9 h; Time from which concentration of intact NI in blood started declining ([2]; Wistar rats, blood): 5.5 to 6.5 h; Time of appearance of intact NI in blood ([2]; Wistar rats, blood): 2 to 2.5 h
CC(S)C(=O)NCC(=O)NNC(=O)c1ccncc1 (stereo not shown) [MGI, 2-Mercapto-N-{2-oxo-2-[N’-(pyridine-4-carbonyl)-hydrazino]-ethyl}-propionamide] | better compared to that achieved with MI | minimal inflammation, with minimal portal triaditis and mild dilation of blood sinusoids | 71.98% |  | moderate effects | 91.83% | 94 mg/mL (≈ 333 mM) | Negligible | 70.11% | 0.0033 min⁻¹ | 3.62 h |  | Stable | Stable | 
NNC(=O)c1ccncc1 [INH, isoniazid, reference compound] | significantly higher | all these pathological changes were noticed |  | 144 ± 7.70 U/L |  |  | 135 mg/mL (≈ 984 mM) |  |  |  |  | 148 ± 7.60 U/L |  |  | Effect on level of SOD (in words) [1]: significantly lower; Effect on level of GSHPx (in words) [4]: significantly lower
CSCCC(N)C(=O)NNC(=O)c1ccncc1 (stereo not shown) [MI, Isonicotinic acid N’-(2-amino-4-methylsulfanyl-butyryl)-hydrazide] |  | minimal inflammation, with minimal portal triaditis and mild dilation of blood sinusoids | 88.69% |  | moderate effects | 93.87% | 114 mg/mL (≈ 425 mM) | Negligible | 86.55% | 0.0051 min⁻¹ | 3.02 h |  | Stable | Stable | 
